We go through 24 compounds from ChEMBL document CHEMBL4699494, “Design, synthesis and evaluation of novel indirubin-based N-hydroxybenzamides, N-hydroxypropenamides and N-hydroxyheptanamides as histone deacetylase inhibitors and antitumor agents” (Bioorg Med Chem Lett, 2020).

pIC50: −log10 of the molar value. Where a name gives a salt, the structure may show the parent alone. Activity calls are given as the source filed them. The rule behind the calls is not given here.

Experiment [1] deals with Histone deacetylase. Put plainly: Inhibition of HDAC in human HeLa nuclear extract using fluoroscence-labeled acetylated peptide as substrate by fluorometric assay. The format is subcellular, Nucleus.
Experiment [2] relates to SW-620. The experiment in a line: Cytotoxicity against human SW620 cells by colorimetric method. The format is functional, cell-based.
For experiment [3], the system named is PC-3. The experiment in a line: Cytotoxicity against human PC3 cells by colorimetric method. It is filed as functional, cell-based.
For experiment [4], the system named is NCI-H23. The experiment in a line: Cytotoxicity against human NCI-H23 cells by colorimetric method. It is filed as functional, cell-based.
In experiment [5] the test system is NCI-H23. The experiment in a line: Potency index, ratio of adriamycin IC50 to compound IC50 for human NCI-H23 cells by colorimetric method. It is filed as functional. The method, boiled down:
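Growth inhibition of cancer cells read by a colorimetric method with slight modifications. IC50 is the concentration giving 50% reduction in cell growth, computed by the Probits method and averaged over three independent experiments. The index is the reference drug's IC50 divided by the compound's IC50 in the same cell line.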

Experiment [6] concerns SW-620. Put plainly: Induction of apoptosis in human SW620 cells assessed as early apoptotic cells by flow cytometry. It is filed as functional, cell-based. (In general: Flow cytometry measures light scatter and fluorescence of single cells or particles in a stream.)
Experiment [7] has as its target Histone deacetylase 2 (Homo sapiens, UniProt Q92769). Put plainly: Inhibition of HDAC2 (unknown origin).
In experiment [8] the target is T1, Protein deacetylase HDAC6 (Homo sapiens, UniProt Q9UBN7).
T1 sequence (Q9UBN7 whole entry): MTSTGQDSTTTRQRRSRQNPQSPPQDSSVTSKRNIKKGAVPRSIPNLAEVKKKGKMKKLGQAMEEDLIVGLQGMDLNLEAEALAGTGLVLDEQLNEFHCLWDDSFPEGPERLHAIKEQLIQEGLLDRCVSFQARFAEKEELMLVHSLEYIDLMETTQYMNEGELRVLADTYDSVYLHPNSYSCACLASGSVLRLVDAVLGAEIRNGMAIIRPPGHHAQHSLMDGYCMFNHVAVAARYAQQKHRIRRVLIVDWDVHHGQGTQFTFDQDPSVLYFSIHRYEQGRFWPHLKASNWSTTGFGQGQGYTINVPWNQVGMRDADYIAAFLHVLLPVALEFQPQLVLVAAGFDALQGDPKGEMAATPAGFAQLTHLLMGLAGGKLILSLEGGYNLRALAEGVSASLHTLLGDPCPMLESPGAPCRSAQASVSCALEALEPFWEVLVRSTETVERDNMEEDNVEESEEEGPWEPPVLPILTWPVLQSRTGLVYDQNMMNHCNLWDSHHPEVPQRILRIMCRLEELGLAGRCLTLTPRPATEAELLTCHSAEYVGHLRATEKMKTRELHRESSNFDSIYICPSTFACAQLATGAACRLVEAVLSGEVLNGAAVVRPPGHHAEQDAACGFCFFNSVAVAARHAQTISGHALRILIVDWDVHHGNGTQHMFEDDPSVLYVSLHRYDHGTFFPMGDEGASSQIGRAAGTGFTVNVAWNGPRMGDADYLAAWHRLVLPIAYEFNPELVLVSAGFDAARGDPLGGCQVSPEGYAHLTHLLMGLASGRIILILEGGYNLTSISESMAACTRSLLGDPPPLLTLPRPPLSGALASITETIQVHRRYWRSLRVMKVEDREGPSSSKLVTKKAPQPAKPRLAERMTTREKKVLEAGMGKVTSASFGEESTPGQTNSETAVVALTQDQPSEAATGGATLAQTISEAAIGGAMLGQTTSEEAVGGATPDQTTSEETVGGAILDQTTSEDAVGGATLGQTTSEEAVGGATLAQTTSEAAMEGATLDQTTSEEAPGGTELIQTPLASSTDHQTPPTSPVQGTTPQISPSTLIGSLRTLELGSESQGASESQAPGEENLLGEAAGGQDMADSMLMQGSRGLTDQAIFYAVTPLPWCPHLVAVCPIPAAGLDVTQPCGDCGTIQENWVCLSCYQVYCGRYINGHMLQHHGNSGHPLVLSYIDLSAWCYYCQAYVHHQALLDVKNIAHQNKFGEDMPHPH
The experiment in a line: Inhibition of HDAC6 (unknown origin).

The species entered for experiment [9] is Homo sapiens. Put plainly: Selectivity index, ratio of IC50 for HDAC2 (unknown origin) to IC50 for HDAC6 (unknown origin).
Experiment [10] concerns SW-620. The experiment in a line: Induction of cell cycle arrest in human SW-620 cells assessed as accumulation at G0/G1 phase by flow cytometry. It is filed as functional, cell-based.
The subject of experiment [11] is SW-620. Put plainly: Induction of cell cycle arrest in human SW-620 cells assessed as accumulation at S phase by flow cytometry. The format is functional, cell-based.

Histone deacetylase 2, sequence (Q92769 whole entry): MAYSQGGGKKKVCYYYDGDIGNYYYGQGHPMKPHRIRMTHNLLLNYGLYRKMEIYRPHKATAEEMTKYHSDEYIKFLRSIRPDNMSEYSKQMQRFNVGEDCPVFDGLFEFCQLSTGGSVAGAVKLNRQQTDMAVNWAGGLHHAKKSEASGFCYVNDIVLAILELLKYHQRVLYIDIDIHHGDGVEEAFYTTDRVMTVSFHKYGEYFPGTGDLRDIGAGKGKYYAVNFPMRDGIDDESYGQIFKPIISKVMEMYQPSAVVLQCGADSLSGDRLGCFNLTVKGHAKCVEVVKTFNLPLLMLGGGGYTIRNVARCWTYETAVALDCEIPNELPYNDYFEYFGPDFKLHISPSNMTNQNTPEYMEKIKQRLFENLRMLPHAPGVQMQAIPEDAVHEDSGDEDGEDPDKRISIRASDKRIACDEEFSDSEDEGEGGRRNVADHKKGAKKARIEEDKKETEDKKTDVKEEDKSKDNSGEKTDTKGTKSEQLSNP

`O=C(/C=C/c1ccc(CN2C(=O)/C(=C3\Nc4ccccc4\C3=N/O)c3cc(Br)ccc32)cc1)NO` had an IC50 in experiment [1] of 183 nM. Further, the pIC50 in [2] was 7.22; in experiment [3] it was 7.05; in experiment [4], 8.05. For the same compound, the “Ratio IC50” value in experiment [5] is on record as “<=10”.
In turn, `O=C(CCCCCCN1C(=O)/C(=C2\Nc3ccccc3\C2=N/O)c2cc(F)ccc21)NO` gave an IC50 in [1] of 14 nM. Besides, the pIC50 was 7.10 in [2], 7.92 in experiment [3] and 8.10 in [4]. Also, in experiment [5], the “Ratio IC50” value was “<=10”.
In the case of `O=C(CCCCCCN1C(=O)/C(=C2\Nc3ccccc3\C2=N/O)c2ccccc21)NO`, in [1], the IC50 is 22 nM. Besides, the negative logarithm of the IC50 (pIC50) in experiment [2] is 7.05; in [3], 7.30; in experiment [4], 7.05. For the same compound, the outcome in experiment [6] was Active. For the same compound, the “Ratio IC50” value in experiment [5] is “<=10”.
`O=C(CCCCCCN1C(=O)/C(=C2\Nc3ccccc3\C2=N/O)c2cc(Cl)ccc21)NO` returned an IC50 in [1] of 3 nM. Moreover, the pIC50 in experiment [2] is 7.22; in [3] it was 7.05; in [4], 7.52. In experiment [5], the “Ratio IC50” value was “<=10”.
Compound `Cc1ccc2c(c1)/C(=C1/Nc3ccccc3/C1=N\O)C(=O)N2Cc1ccc(C(=O)NO)cc1` gave an IC50 in experiment [1] of 5 nM. Moreover, the pIC50 in [2] is 7.52; in experiment [3], 7.05; in experiment [4], 8.00; in experiment [7] it was 7.68; in experiment [8] it was 7.70. For the same compound, in experiment [5], the “Ratio IC50” value is “<=10”.
In turn, `O=C(CCCCCCN1C(=O)/C(=C2\Nc3ccccc3\C2=N/O)c2cccc(Cl)c21)NO` showed an IC50 in [1] of 7 nM. Besides, the figures for the pIC50 in experiment [2], in [3] and in experiment [4] were 7.05, 7.52 and 7.30, respectively. The “Ratio IC50” value in [5] was “<=10”.
The corresponding values for `Cc1ccc2c(c1)/C(=C1/Nc3ccccc3/C1=N\O)C(=O)N2Cc1ccc(/C=C/C(=O)NO)cc1` are 20 nM, 7.30, 7.22, 8.00 and “<=10”.
`O=C(NO)c1ccc(CN2C(=O)/C(=C3\Nc4ccccc4\C3=N/O)c3cc(Br)ccc32)cc1` gave an IC50 in [1] of 39 nM. Further, the pIC50 in experiment [2] is 7.15; in experiment [3] it was 7.30; in [4] it was 8.15; in experiment [7], 7.12; in experiment [8] it was 7.62. In experiment [5], the “Ratio IC50” value is “<=10”.
In experiment [1], `O=C(/C=C/c1ccc(CN2C(=O)/C(=C3\Nc4ccccc4\C3=N/O)c3cc(F)ccc32)cc1)NO` showed an IC50 of 422 nM. In addition, the values for the pIC50 in experiment [2], in experiment [3] and in experiment [4] were 7.30, 7.30 and 8.10, respectively. In addition, the “Ratio IC50” value in experiment [5] is “<=10”.
For the compound `COc1ccc2c(c1)/C(=C1/Nc3ccccc3/C1=N\O)C(=O)N2CCCCCCC(=O)NO`, in experiment [1], the IC50 was 21 nM. Moreover, the values for the pIC50 in experiment [2], in experiment [3] and in experiment [4] were 7.52, 7.30 and 7.15, respectively. In experiment [5], the “Ratio IC50” value is listed as “<=10”.
The matching figures for `O=C(/C=C/c1ccc(CN2C(=O)/C(=C3\Nc4ccccc4\C3=N/O)c3cc(Cl)ccc32)cc1)NO`: 318 nM, 7.10, 7.22, 8.15 and “<=10”.
The matching figures for `COc1ccc2c(c1)/C(=C1/Nc3ccccc3/C1=N\O)C(=O)N2Cc1ccc(/C=C/C(=O)NO)cc1`: 5 nM, 7.40, 7.52, 7.30 and “<=10”.
The matching figures for `O=C(CCCCCCN1C(=O)/C(=C2\Nc3ccccc3\C2=N/O)c2cc(Br)ccc21)NO`: 4 nM, 7.05, 7.52, 8.05 and “<=10”.
Regarding `COc1ccc2c(c1)/C(=C1/Nc3ccccc3/C1=N\O)C(=O)N2Cc1ccc(C(=O)NO)cc1`, the IC50 in [1] was 25 nM. For the same compound, the negative-log IC50 (pIC50) was 7.40 in [2]; 7.52 in experiment [3]; 7.05 in experiment [4]; 7.51 in experiment [7]; 7.52 in experiment [8]. Further, the “Ratio IC50” value in [5] is “<=10”.
For the compound `O=C1Nc2ccccc2/C1=C1/Nc2ccccc2/C1=N\O`, the pIC50 in [2] is 4.87; in experiment [3], 4.80; in experiment [4], 4.95.
`O=C(NO)c1ccc(CN2C(=O)/C(=C3\Nc4ccccc4\C3=N/O)c3cc(F)ccc32)cc1` showed an IC50 in experiment [1] of 218 nM. In addition, the pIC50 was 7.70 in [2]; 7.30 in experiment [3]; 7.52 in experiment [4]; 6.71 in [7]; 7.37 in experiment [8]. In addition, the Ratio IC50 in [9] was 4.5; in experiment [5], “<=10”.
In experiment [1], `Cc1ccc2c(c1)/C(=C1/Nc3ccccc3/C1=N\O)C(=O)N2CCCCCCC(=O)NO` yielded an IC50 of 18 nM. Moreover, the pIC50 in [2] was 7.30; in experiment [3], 7.10; in experiment [4], 8.00. Further, in experiment [5], the “Ratio IC50” value is given as “<=10”.
Regarding `O=C(NO)c1ccc(CN2C(=O)/C(=C3\Nc4ccccc4\C3=N/O)c3ccccc32)cc1`, in experiment [1], the IC50 came out at 195 nM. The pIC50 in experiment [2] was 7.15; in experiment [3], 7.22; in experiment [4], 7.15; in experiment [7], 6.69; in [8], 8.15. The values for the Ratio IC50 in experiment [9] and in [5] were 29 and “<=10”, respectively. For the same compound, the outcome in experiment [10] was Active.
For `O=C(NO)c1ccc(CN2C(=O)/C(=C3\Nc4ccccc4\C3=N/O)c3cccc(Cl)c32)cc1`, the IC50 in experiment [1] stood at 71 nM. The pIC50 in experiment [2] was 7.05; in [3] it was 7.22; in [4], 7.22; in [7] it was 7.06; in experiment [8], 7.31. The “Ratio IC50” value in [5] was “<=10”.
As to `O=C(CCCCCCC(=O)Nc1ccccc1)NO`, in [6], the result was Active.
In the case of `COc1cccc2c1C(=O)c1c(O)c3c(c(O)c1C2=O)C[C@@](O)(C(=O)CO)C[C@@H]3O[C@H]1C[C@H](N)[C@H](O)[C@H](C)O1` [DOXORUBICIN HYDROCHLORIDE], the pIC50 in [2], in [3] and in experiment [4] was 7.05 throughout.
Compound `O=C(/C=C/c1ccc(CN2C(=O)/C(=C3\Nc4ccccc4\C3=N/O)c3cccc(Cl)c32)cc1)NO` displayed an IC50 in experiment [1] of 604 nM. Also, the pIC50 in [2] was 7.22; in experiment [3], 7.05; in experiment [4], 7.30. In addition, the “Ratio IC50” value in experiment [5] is “<=10”.
On to `O=C(NO)c1ccc(CN2C(=O)/C(=C3\Nc4ccccc4\C3=N/O)c3cc(Cl)ccc32)cc1`, for which the half-inhibitory concentration (IC50) in experiment [1] was 174 nM. The pIC50 in [2] is 7.22; in [3], 7.30; in [4] it was 7.30; in experiment [7], 6.73; in experiment [8], 7.80. The Ratio IC50 was 11.7 in [9] and “<=10” in [5].
Compound `O=C(/C=C/c1ccc(CN2C(=O)/C(=C3\Nc4ccccc4\C3=N/O)c3ccccc32)cc1)NO` yielded an IC50 in experiment [1] of 95 nM. The pIC50 in [2] is 7.30; in experiment [3], 7.30; in [4], 8.05. The result in [6], in experiment [10] and in experiment [11] was Active. For the same compound, the “Ratio IC50” value in experiment [5] is “<=10”.

For orientation: IC50 means the midpoint of a concentration-inhibition curve. The term pIC50 denotes −log10 of the IC50, conventionally taken in molar units. Lower therefore signals a large IC50.
